Assay results taken from ChEMBL document CHEMBL2434933, “Synthesis, physicochemical properties of allopurinol derivatives and their biological activity against Trypanosoma cruzi” (Eur J Med Chem, 2013).
In brackets after ≈: the same amount, converted by molar mass. Activity calls are given as the source filed them. No cut-off for these calls is given here.

What was measured:
Trypanosoma cruzi [1] = experiment: Antimicrobial activity against Trypanosoma cruzi RA amastigotes infected in African green monkey Vero cells assessed as growth inhibition at 1 ug/ml after 72 hrs by Giemsa staining-based light microscopy; assay type: functional, organism-based
In short: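 RA-strain bloodstream trypomastigotes infected irradiated Vero cells (2000 rads) on coverslips at a 5:1 parasite:cell ratio for 24 h. Cells were washed, then exposed to 1 ug/mL compound for 72 h at 37 °C in 5% CO2. Coverslips were fixed in methanol and Giemsa-stained. Infected cells were scored by light microscopy against untreated infected cultures.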

Trypanosoma cruzi [2] = experiment: Antimicrobial activity against blood stream form of Trypanosoma cruzi RA assessed as growth inhibition at 1 to 70 ug/ml after 24 hrs by Neubauer chamber counting analysis; assay type: functional, organism-based
In short: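 RA-strain bloodstream trypomastigotes were enriched from infected-mouse blood at peak parasitemia. They were used at 1.5 x 10^6/mL in RPMI 1640 with 10% FCS. Parasites were exposed for 24 h at 37 °C in 5% CO2 to 0–70 ug/mL compound from 40 mM DMSO stocks (final DMSO <0.5%). 0.5% DMSO served as negative control. Surviving parasites were counted by Neubauer chamber. Three independent experiments, each in triplicate.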

Trypanosoma cruzi [3] = experiment: Antimicrobial activity against Trypanosoma cruzi RA amastigotes infected in African green monkey Vero cells assessed as growth inhibition after 72 hrs by Giemsa staining-based light microscopy; assay type: functional, organism-based
In short: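 Vero cells irradiated at 2000 rads, seeded on coverslips and infected with bloodstream trypomastigotes of RA strain at 5:1 parasite:cell for 24 h. Free parasites were washed off and cultures incubated 72 h with compound, 0.5–50 range, triplicate, at 37 °C in 5% CO2. Vehicle 0.5% DMSO. Coverslips were methanol-fixed and Giemsa-stained. Infection rate and amastigotes per cell (100 infected cells) were read by light microscopy. IC50 estimated from percentage infection.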

[4] = Stability of the compound in 0.05 M SDS-0.01 M NaH2PO4/H3PO4 assessed as compound recovery at 6 x 10^-8 mol/ml by micellar liquid chromatography; assay type: physicochemical
In short: (§1)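 Analytical recovery. Standards at 7.5 × 10⁻⁹, 6 × 10⁻⁸ and 3.5 × 10⁻⁷ mol/mL, ten replicates each, were spiked into pH 1.2 and pH 6.8 buffers and into SGF and SIF. They were analysed by MLC with mobile phase 0.05 M SDS–0.01 M NaH2PO4/H3PO4 pH 3.0 at 1.25 mL/min, 25 °C, detection at 250 nm. Recovery was found concentration relative to working standards.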

[5] = Cytotoxicity against mouse splenocytes assessed as cell viability at 50 times IC50 after 32 hrs by Alamar Blue assay; assay type: cell-based; conditions: splenocyte
In short: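 Viability was read by Alamar Blue and expressed as percent of untreated control. Two experiments, each in duplicate.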

Plasma = experiment: Metabolic stability of the compound in human plasma; assay type: ADME, cell-free
In short: (§2)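 Stability in human plasma was followed by micellar LC, with allopurinol tracked as product. Pseudo-first-order kinetics gave t1/2 or kobs.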

[6] = Stability of the compound in 0.1 M SDS-0.01 M 7.5% (v/v) 1-propanol-NaH2PO4/H3PO4 assessed as compound recovery at 7.5 x 10^-9 mol/ml by micellar liquid chromatography; assay type: physicochemical
In short: (§3)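 Recovery: N1-acyl compounds were spiked at 7.5 x 10^-9, 6 x 10^-8 and 3.5 x 10^-7 mol/mL (ten replicates each) into pH 1.2 and 6.8 buffers, SGF and SIF. Analysis used MLC with 0.1 M SDS–7.5% 1-propanol–0.01 M NaH2PO4/H3PO4 pH 3.0, at 1 mL/min, 25 °C and 276 nm. Recovery was calculated against working standards.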

[7] = Intrinsic solubility of the compound in standard phosphate buffer at pH 6.8 at 25 degC after 24 hrs by shake-flask method; assay type: physicochemical; conditions: read-out: Intrinsic_solubility
In short: (§4)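 Shake-flask intrinsic solubility: solid compound was added to phosphate buffer until excess remained undissolved. The thermostated saturated solution was shaken for 24 h to reach equilibrium, at 25 °C and at 37 °C.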

[8] = Dissociation constant, pKa of the compound at 25 degC; assay type: physicochemical
In short: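 pKa computed with ACDpKa software. Only for the parent drug was it checked against a pH-solubility profile at 25 °C.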

[9] = Stability of the compound in 0.05 M SDS-0.01 M NaH2PO4/H3PO4 assessed as compound recovery at 7.5 x 10^-9 mol/ml by micellar liquid chromatography; assay type: physicochemical; in short: as §1
[10] = Intrinsic solubility of the compound in standard phosphate buffer at pH 6.8 at 37 degC after 24 hrs by shake-flask method; assay type: physicochemical; conditions: read-out: Intrinsic_solubility; in short: as §4
[11] = Stability of the compound in simulated gastric fluid assessed as retention time by micellar liquid chromatography; assay type: physicochemical; conditions: simulated gi fluid
[12] = Stability of the compound in 0.1 M SDS-0.01 M 7.5% (v/v) 1-propanol-NaH2PO4/H3PO4 assessed as compound recovery at 3.5 x 10^-7 mol/ml by micellar liquid chromatography; assay type: physicochemical; in short: as §3
[13] = Stability of the compound in simulated intestinal fluid assessed as retention time by micellar liquid chromatography; assay type: physicochemical; conditions: simulated gi fluid
[14] = Drug degradation in 0.1 M NaOH at 1 mg/ml at 90 degC after 16 hrs; assay type: physicochemical
In short: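 Compound at 1 mg/mL was heated in 0.1 M NaOH at 90 °C for 16 h. Percent degradation was quantified by micellar liquid chromatography.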

[15] = Stability of the compound in 0.05 M SDS-0.01 M NaH2PO4/H3PO4 assessed as compound recovery at 3.5 x 10^-7 mol/ml by micellar liquid chromatography; assay type: physicochemical; in short: as §1
[16] = Stability of the compound in 0.1 M SDS-0.01 M 7.5% (v/v) 1-propanol-NaH2PO4/H3PO4 assessed as compound recovery at 6 x 10^-8 mol/ml by micellar liquid chromatography; assay type: physicochemical; in short: as §3
[17] = Stability of the compound in buffer at 37 degC at pH 6.8 after 3 hrs in presence of pancreatin; assay type: ADME; conditions: pH 6.8, 3 h
In short: (§5)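 Compounds came from DMSO stocks of 1.0 x 10^-4 mol/mL. They were incubated at 37 °C in buffer pH 1.2 or SGF (pepsin) for 1 h, and in buffer pH 6.8 or SIF (pancreatin) for 3 h. Samples were analysed by micellar LC. Percent degradation was reported; kinetics were treated as pseudo-first-order.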

[18] = Stability of the compound in buffer at 37 degC at pH 1.2 after 1 hr in presence of pepsin; assay type: ADME; conditions: isolated protein, pH 1.2, 1 h; in short: as §5
[19] = Octanol-water partition coefficient, log P of the compound by RP-HPLC analysis; assay type: physicochemical
In short: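 RP-HPLC lipophilicity: isocratic buffer pH 5.5–MeOH, 30–75% MeOH in 5% steps. Three injections per compound and five per standard at each ratio. log k' = log(tR − t0)/t0 was computed from retention times.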

[20] = Stability of the compound in simulated gastric fluid at 37 degC after 1 hr; assay type: physicochemical; conditions: simulated gi fluid; in short: as §5
[21] = Stability of the compound in simulated intestinal fluid at 37 degC after 3 hrs; assay type: physicochemical; conditions: simulated gi fluid; in short: as §5
[22] = Drug degradation in 3.5% H2O2 assessed as allopurinol formation; assay type: physicochemical
[23] = Drug degradation in simulated intestinal fluid at 37 degC after 3 hrs; assay type: physicochemical; conditions: read-out: Drug degradation; in short: as §5
[24] = Drug degradation in simulated gastric fluid at 37 degC after 1 hr; assay type: physicochemical; conditions: read-out: Drug degradation; in short: as §5
[25] = Half life in human plasma; assay type: ADME, cell-free; in short: as §2
[26] = Drug degradation in buffer at 37 degC at pH 6.8 after 3 hrs in presence of pancreatin; assay type: physicochemical; conditions: buffer with pancreatin, read-out: Drug degradation; in short: as §5
[27] = Drug degradation in buffer at 37 degC at pH 1.2 after 1 hr
[28] = Drug degradation in 0.1 M HCl assessed as allopurinol formation at 1 mg/ml at 90 degC; assay type: physicochemical; conditions: buffer
[29] = Drug degradation in 0.1 M NaOH assessed as allopurinol formation at 1 mg/ml at 90 degC; assay type: physicochemical

SMILES: CCCC(=O)n1ncc2c(=O)[nH]cnc21
- growth inhibition (GI) (Trypanosoma cruzi [1]): Active
- growth inhibition (GI) (Trypanosoma cruzi [2]): inactive
- IC50 (Trypanosoma cruzi [3]): 11.3 µM
- inhibition (Trypanosoma cruzi [3]): Dose-dependent effect

SMILES: Oc1ncnc2[nH]ncc12 [ALLOPURINOL]
- growth inhibition (GI) (Trypanosoma cruzi [1]): Active
- Drug recovery [4]: 98.85%
- Activity [5]: Non-toxic
- Stability (Plasma): 100%
- Drug recovery [6]: 102.4%
- solubility thermodynamic at 24 h [7]: 490 µg/mL (≈ 3.6 mM)
- pKa [8]: 9.7
- Drug recovery [9]: 97.37%
- solubility thermodynamic at 24 h [10]: 900 µg/mL (≈ 6.61 mM)
- Retention_time [11]: 2.4 min
- Drug recovery [12]: 97.54%
- IC50 (Trypanosoma cruzi [3]): 9.62 µM
- inhibition (Trypanosoma cruzi [3]): Dose-dependent effect
- Retention_time [13]: 2.6 min
- Stability [14]: Stable
- Drug recovery [15]: 100.17%
- Drug recovery [16]: 98.55%

SMILES: CCc1nc(O)c2c[nH]nc2n1
- growth inhibition (GI) (Trypanosoma cruzi [1]): Active
- growth inhibition (GI) (Trypanosoma cruzi [2]): inactive
- Stability [17]: Stable
- Stability [18]: Stable
- logP [19]: 0.52
- Stability (Plasma): 100%
- Drug recovery [6]: 101.19%
- solubility thermodynamic at 24 h [7]: 710 µg/mL (≈ 4.32 mM)
- Stability [20]: Stable
- solubility thermodynamic at 24 h [10]: 940 µg/mL (≈ 5.73 mM)
- Drug recovery [12]: 97.78%
- Retention_time [13]: 4.7 min
- Drug recovery [16]: 97.07%
- Stability [21]: Stable

SMILES: CCCc1nc2n[nH]cc2c(=O)[nH]1
- Stability [17]: Stable
- Stability [18]: Stable
- logP [19]: 1.14
- Stability (Plasma): 100%
- Drug recovery [6]: 101.17%
- solubility thermodynamic at 24 h [7]: 2070 µg/mL (≈ 11.6 mM)
- Stability [20]: Stable
- solubility thermodynamic at 24 h [10]: 2560 µg/mL (≈ 14.4 mM)
- Drug recovery [12]: 100.27%
- Retention_time [13]: 7.8 min
- Drug recovery [16]: 99.59%
- Stability [21]: Stable

SMILES: O=C(Cn1ccnc1[N+](=O)[O-])NCc1ccccc1
- growth inhibition (GI) (Trypanosoma cruzi [1]): Active

SMILES: CCC(=O)n1ncc2c(=O)[nH]cnc21
- growth inhibition (GI) (Trypanosoma cruzi [2]): inactive

SMILES: CCCC(=O)n1ncc2c(O)ncnc21
- Stability [22]: Unstable
- logP [19]: 1.99
- Activity [5]: Non-toxic
- Stability (Plasma): Unstable
- Drug recovery [6]: 103.11%
- solubility thermodynamic at 24 h [7]: > 65 µg/mL
- degraded at 3 h [23]: 100%
- degraded at 1 h [24]: 26.5%
- solubility thermodynamic at 24 h [10]: > 65 µg/mL
- half-life [25]: 6.1 min
- metabolised at 3 h [26]: 100%
- Retention_time [11]: 7.7 min
- metabolised at 1 h [27]: 27%
- Stability [28]: Unstable
- Drug recovery [12]: 100.3%
- Stability [29]: Unstable
- Drug recovery [16]: 101.42%

SMILES: CCCc1nc(O)c2c[nH]nc2n1
- growth inhibition (GI) (Trypanosoma cruzi [2]): inactive

SMILES: CC(=O)n1ncc2c(=O)[nH]cnc21
- growth inhibition (GI) (Trypanosoma cruzi [2]): inactive

SMILES: CCC(=O)n1ncc2c(O)ncnc21
- Stability [22]: Unstable
- logP [19]: 1.22
- Stability (Plasma): Unstable
- Drug recovery [6]: 99.74%
- solubility thermodynamic at 24 h [7]: > 65 µg/mL
- degraded at 3 h [23]: 100%
- degraded at 1 h [24]: 32%
- solubility thermodynamic at 24 h [10]: > 65 µg/mL
- half-life [25]: 9.5 min
- metabolised at 3 h [26]: 100%
- Retention_time [11]: 4 min
- metabolised at 1 h [27]: 30.3%
- Stability [28]: Unstable
- Drug recovery [12]: 103.18%
- Stability [29]: Unstable
- Drug recovery [16]: 103.09%

SMILES: CC(=O)n1ncc2c(O)ncnc21
- Stability [22]: Unstable
- logP [19]: 0.4
- Stability (Plasma): Unstable
- Drug recovery [6]: 98.03%
- solubility thermodynamic at 24 h [7]: > 65 µg/mL
- degraded at 3 h [23]: 100%
- degraded at 1 h [24]: 18.9%
- solubility thermodynamic at 24 h [10]: > 65 µg/mL
- half-life [25]: 8.4 min
- metabolised at 3 h [26]: 100%
- Retention_time [11]: 3 min
- metabolised at 1 h [27]: 17.1%
- Stability [28]: Unstable
- Drug recovery [12]: 99.04%
- Stability [29]: Unstable
- Drug recovery [16]: 102.42%
